TAAR1 antag = human TAAR1 antagonism | Q96RJ0 | CHO RD-HGA16 TAAR1, Fluo-8 calcium fluorescence, antagonist | inhibition, % at 3 µM | actives 1.5% (n = 360,000) | AID 624466;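 active means inhibition above a per-plate cutoff, the mean inhibition of test compounds on that plate plus 3 SD, cut at about 49% in these data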;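 further: 0% = DMSO plus EC80 beta-PEA response and 100% = DMSO alone without agonist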
Target sequence (Q96RJ0 whole entry, looked up): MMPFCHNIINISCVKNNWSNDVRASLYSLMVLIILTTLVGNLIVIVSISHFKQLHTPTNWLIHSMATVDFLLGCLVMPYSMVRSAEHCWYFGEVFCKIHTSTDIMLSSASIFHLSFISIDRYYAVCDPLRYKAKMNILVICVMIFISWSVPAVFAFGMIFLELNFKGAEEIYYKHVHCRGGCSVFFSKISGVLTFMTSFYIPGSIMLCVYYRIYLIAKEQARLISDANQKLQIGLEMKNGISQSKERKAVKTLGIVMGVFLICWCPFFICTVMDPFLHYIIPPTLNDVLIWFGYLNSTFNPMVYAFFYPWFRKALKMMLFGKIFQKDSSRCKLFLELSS
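test system = CHO RD-HGA16 cells bearing hTAAR1 | replication = singlicate | controls = DMSO-only wells and EC80 β-PEA-stimulated wells | reagent = EC80 β-phenethylamine stimulus | read-out basis = percent inhibition of PEA-evoked calcium signal, max/basal emission ratio | schedule = seeding 17-24 h prior, 75-min 37 °C, 30-min RT dye loading | signal = kinetic Fluo-8 calcium fluorescence measurement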
MC4R antag cAMP = human MC4R antagonism in cAMP assay. MC4R-expressing cells, MTII-stimulated cAMP, LANCE TR-FRET. actives 0.48% (n = 360,000). P32245. inhibition, % at 6.5 µM;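 active means inhibition above its plate's cutoff, the mean of tested wells on that plate plus 3 SD, cut at about 29% in these data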;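 further: 0% = Melanotan II alone and 100% = Melanotan II plus saturating MCL0020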
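Test system: U2OS cells stably expressing human melanocortin 4 receptor (MC4R); also added: Melanotan II challenge; compound: 6.5 µM single dose; timing: 30-min compound preincubation, 1-h Melanotan II challenge, 1-h detection, room temperature; signal: Eu-cAMP/anti-cAMP TR-FRET, emission 671 nm; repeats: one well per compound, no replicates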
HTR2A ag = mouse HTR2A agonism via beta-arrestin recruitment | P35363 | actives 0.66% (n = 360,000) | activation, % at 7.6 µM | CHO-K1 mHTR2A beta-arrestin complementation, luminescence; percent of 30 µM serotonin response | AID 624169;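 active means activation above a run cutoff, the mean activation of all tested compounds plus 3 SD, cut at about 14% in these data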;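 further: 0% = plate median of compound wells and 100% = 30 µM serotonin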
TAAR1 agonist = human TAAR1 agonism | Q96RJ0 | CHO RD-HGA16 TAAR1, Fluo-8 calcium fluorescence; vehicle wells 0%, saturating PEA agonist 100% | activation, % at 3 µM | actives 0.99% (n = 360,000) | AID 624467;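 active means activation above the mean activation of all test compounds in the run plus 3 SD, cut at about 38% in these data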
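Test system: RD-HGA16 (CHO) cells co-expressing Gα16 and hTAAR1 | Doses: Single dose, 3 µM | Schedule: 17-24 h seeding, 75 min 37 °C dye, 30 min RT | Evaluation: % activation from peak over basal fluorescence ratio, DMSO-to-PEA scaled | Technique: Kinetic Fluo-8 calcium fluorescence | Benchmarks: Low control DMSO, high control PEA (EC100)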
Beta2AR agonist = agonists of human beta-2 adrenergic receptor inducing internalization; P07550; Am2.2-beta2AR cells, FAP receptor internalization, flow cytometry; response, % (test concentration not listed); actives 0.43% (n = 340,000); AID 504454;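 active means response above a set limit, near 3 SD of response in nonfluorescent compounds, cut at about 42% in these data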
Target sequence (P07550 whole entry, looked up): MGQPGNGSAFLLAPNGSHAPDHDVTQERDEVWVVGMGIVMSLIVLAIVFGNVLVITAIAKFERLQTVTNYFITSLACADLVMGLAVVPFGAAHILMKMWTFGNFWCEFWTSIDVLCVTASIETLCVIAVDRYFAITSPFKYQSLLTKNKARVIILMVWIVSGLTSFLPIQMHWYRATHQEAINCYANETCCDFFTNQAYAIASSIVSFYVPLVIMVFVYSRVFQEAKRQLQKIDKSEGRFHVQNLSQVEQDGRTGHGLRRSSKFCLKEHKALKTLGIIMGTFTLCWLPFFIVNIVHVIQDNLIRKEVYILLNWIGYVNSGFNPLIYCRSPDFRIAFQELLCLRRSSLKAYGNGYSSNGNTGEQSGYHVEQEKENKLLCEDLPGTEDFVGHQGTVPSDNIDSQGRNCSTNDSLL
MC4R ag barr = activates human MC4R beta-arrestin recruitment | P32245 | U2OS MC4R beta-arrestin complementation, luminescence; percent of melanotan II response, DMSO zero | activation, % at 8.9 µM | actives 0.98% (n = 360,000);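 active means activation above a per-plate cutoff, the mean activation of sample wells on that plate plus 3 SD, cut at about 8% in these data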
MOR ag counter = activates human mu opioid receptor in HTR2A counterscreen | U2OS OPRM1 beta-arrestin PathHunter, luminescence; DMSO 0%, DAMGO 9.3 µM 100% | shares compounds with HTR2A ag | activation, % at 9.3 µM | actives 5.3% (n = 2,300) | AID 624380;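 active means mean activation above the mean of DMSO-only wells plus 3 SD, cut at about 0.5% in these data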
HTR2A ag conf = confirmation of mouse HTR2A serotonin receptor agonists | AID 624381 | CHO-K1 PathHunter beta-arrestin recruitment, luminescence; DMSO 0%, 30 µM serotonin 100% | shares compounds with HTR2A ag | activation, % at 7.6 µM | actives 19% (n = 2,300);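 active means mean activation across triplicates above the hit threshold derived in the original primary screen, cut at about 15% in these data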
Starred values were filed as active, the others as inactive; · = no result given. Shown are actives, neighbours in structure and some others; about 4.3% of the full set was active somewhere.

SMILES	TAAR1 antag	MC4R antag cAMP	HTR2A ag	TAAR1 agonist	Beta2AR agonist	MC4R ag barr	MOR ag counter	HTR2A ag conf
Cn1c(Cc2ccc(Cl)cc2)nnc1SCC(=O)NC1CC1	2.6	9.4	0.8	0.1	-4.8	-0.9	·	·
Cc1nn(C)c(C(=O)Nc2ccn(C34CC5CC(CC(C5)C3)C4)n2)c1[N+](=O)[O-]	-14.9	-4.4	15.1*	7.2	10.4	3.0	-0.3	11.5
COc1ccccc1N1CCN(C(=O)c2ccc(N3CCCCS3(=O)=O)cc2)CC1	-6.3	-4.0	13.8	3.6	1.1	-0.1	·	·
Cc1cc(C(=O)Nc2cccc(C(=O)O)c2)c(C)o1	14.4	1.5	2.0	6.3	4.5	0.9	·	·
COc1cc(/C=N/NC(=O)c2ccc(COc3cc(C)ccc3C(C)C)cc2)cc(OC)c1O	18.4	26.9	-3.0	1.1	-5.8	3.2	·	·
CN(Cc1ccccc1)S(=O)(=O)c1ccc(OCC(=O)NCc2ccccn2)cc1	-4.7	15.9	17.6*	6.7	-4.2	1.8	-0.6	-4.8
Nc1nc(CN2CCN(c3cccc(Cl)c3)CC2)nc(N2CCCc3ccccc32)n1	2.1	4.1	24.2*	4.4	17.0	4.6	-0.3	77.3*
O=C(Nc1ccccc1-c1nc2ccccc2[nH]1)c1ccc(S(=O)(=O)N2CCCCC2)cc1	19.3	5.3	-0.3	16.0	10.7	-1.8	·	·
CCCCNC(=O)C(=O)Nc1cc2c3c(c1)CCC(=O)N3CCC2	-5.7	-3.5	14.7*	2.3	3.1	-1.0	-0.5	-3.8
COc1ccc(NC(=O)CSc2ccc(-c3sc(C)nc3C)nn2)cc1OC	13.1	2.6	5.0	7.6	4.8	-1.9	·	·
COc1cccc(OC)c1C(=O)NCCOc1cc(C)cc(C)c1	6.7	-0.2	-3.4	0.3	2.2	-0.4	·	·
COc1ccc(C(CNC(=O)CSc2ccccc2F)N2CCOCC2)cc1 (centres undefined)	-25.0	3.4	1.4	4.1	6.1	0.2	·	·
O=C(Nc1ccc2[nH]ccc2c1)c1cccs1	4.1	7.0	15.2*	19.0	-6.9	-1.2	0.9*	2.1
O=C(O)c1ccccc1N/N=C\c1ccnc2ccccc12	7.1	7.7	14.5*	5.8	5.3	2.7	-0.6	1.4
CC(C)(C)n1nnnc1C(c1cc2ccccc2o1)N(CCC#N)Cc1ccccc1 (centres undefined)	-10.8	·	42.0*	-0.3	·	·	-0.6	-6.3
O=C(c1ccoc1)N1CCN(c2cc(-c3ccccc3)nc3cc(-c4ccc(Br)cc4)nn23)CC1	8.1	16.1	6.3	3.7	·	1.8	·	·
C#CCn1c(-c2cccs2)nc2ccccc21	12.3	-1.3	22.3*	4.4	-7.2	-0.2	-0.5	-2.5
COC(=O)/C(=C/N(C)C)C(=O)N1CCN(c2ccc(Cl)c(Cl)c2)CC1	-7.0	-1.5	17.6*	9.7	0.6	-0.1	-0.5	0.0
CCN(CC(=O)Nc1c(F)cccc1F)C(=O)CN1C(=O)NC2(CCCC2)C1=O	-2.5	-1.0	0.0	0.9	-0.7	-3.4	·	·
O=C(O)c1ccc2c(c1)C(=O)N(c1ccc(OCc3ccccc3)cc1)C2=O	2.7	4.5	17.0*	15.1	9.0	-2.8	-0.2	0.1
OC(COc1ccc(Cl)cc1)CN1CCN(c2ccccc2)CC1 (centres undefined)	-4.7	2.0	-6.0	3.8	-2.0	-0.4	·	·
Nc1ncnc(N2CCOCC2)c1N	-2.5	12.9	3.9	0.5	-1.3	-2.1	·	·
O=C(Nc1ccc(S(=O)(=O)N2CCCCC2)cc1)c1ccccc1Cl	7.0	8.4	-3.0	9.1	4.7	-1.9	·	·
CSc1nncc(/C(C)=N/O)n1	2.3	1.4	0.1	0.5	-6.9	-1.6	·	·
COc1ccc(NC(=O)CSc2nc3ccccc3c(=O)n2CCCN2CCOCC2)c(OC)c1	-1.0	5.5	38.9*	0.2	1.6	-0.3	-0.6	12.5
SMILES	TAAR1 antag	MC4R antag cAMP	HTR2A ag	TAAR1 agonist	Beta2AR agonist	MC4R ag barr	MOR ag counter	HTR2A ag conf
Cc1cccc(C)c1OCc1nc2ccccc2c(=O)n1/N=C/c1c[nH]c2ccccc12	7.5	8.9	1.3	-0.3	4.4	2.5	·	·
COc1ccccc1N(C)S(=O)(=O)c1ccc(C(=O)N2CCCc3ccccc32)cc1	45.3	17.2	-4.5	15.2	16.1	-1.1	·	·
COc1ccc(CN2CCN(c3ncccn3)CC2)c(OC)c1	8.6	5.5	38.5*	5.6	-1.5	1.9	-0.4	99.2*
COc1ccc(C2C3=C(CCCC3=O)Nc3c(-c4ccccc4)c(C)nn32)cc1 (centres undefined)	·	7.4	-2.2	·	10.8	-0.3	·	·
COc1ccc(N(CC(=O)NCc2ccc(C)cc2)S(=O)(=O)c2c(C)noc2C)cc1	4.9	9.4	0.8	-0.8	3.1	-0.9	·	·
Cc1c(NC(=O)CSc2ccc3ccccc3n2)c(=O)n(-c2ccccc2)n1C	-8.3	4.2	4.2	-1.3	-7.2	-0.3	·	·
O=C(Nc1ccc(C(=O)O)cc1)/C(=C/c1ccc2c(c1)OCO2)NC(=O)c1cccc(Br)c1	7.6	4.7	18.6*	3.9	3.9	-1.0	-0.4	-5.3
COc1ccccc1C(=O)COC(=O)c1cc(S(=O)(=O)N2CCCCC2)ccc1N1CCOCC1	-16.6	-2.0	17.5*	5.5	3.4	1.9	-0.3	-0.7
Cc1ccc(-c2nn(-c3ccccc3)cc2CO)o1	1.6	-3.8	14.7*	3.1	-9.6	-0.2	-0.6	-2.9
COC(=O)CC(NS(=O)(=O)c1cccs1)c1ccccc1Cl (centres undefined)	-1.4	5.1	18.6*	1.5	5.4	-0.9	-0.4	-3.8
Cc1ccc(SCCN)cc1C	0.1	24.4	20.9*	5.8	2.0	-0.4	-0.3	12.9
Cc1ccc2c(c1)[C@@H]1[C@H](CO2)[C@H](c2ccccc2)[C@]2(C)C(=O)N[C@H](C)C(=O)N12	0.3	-0.2	-6.8	0.1	-1.0	-1.6	·	·
CC(C)(C)C(=O)c1c(N)[nH]c(C(=O)c2ccccc2)c1-c1ccc(Cl)cc1Cl	-14.9	·	15.9*	0.2	·	·	-0.3	-0.7
Cc1cc(C)c(C#N)c(OCC2CCCO2)n1 (centres undefined)	-4.5	·	14.6*	-1.0	·	·	-0.6	-1.0
CCN(CC)C(=O)Cn1cc(C(=O)C(=O)N2CCN(c3ccc([N+](=O)[O-])cc3)CC2)c2ccccc21	-2.0	19.5	-2.0	-1.7	0.5	-3.2	·	·
CCCCn1cnc2c(c(CC#N)nn2-c2ccccc2)c1=N	-9.7	-3.1	0.7	4.5	-1.4	-2.4	·	·
